In series [1] the target is Dihydroorotate dehydrogenase (quinone), mitochondrial (Homo sapiens, UniProt Q02127). The series is described as follows: Inhibition of recombinant N-terminal GST-tagged human DHODH (31 to 395 residues) expressed in Escherichia coli BL21(DE3) assessed as inhibition of DCIP reduction using dihydroorotate as substrate preincubated for 5 mins followed by substrate addition measured after 5 mins.

Series [2] is described as follows: Stability of the compound in human serum assessed as compound remaining at 37 degC after 24 hrs by RP-HPLC analysis. The note with it: read-out: Stability. Type of series: ADME, cell-free. A digest of the protocol:
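Compound from DMSO stock added to human male AB serum (2% cosolvent) and shaken at 37 °C. Samples taken at 0–24 h were deproteinized with 0.1% TFA in acetonitrile, centrifuged and filtered. Analyzed by C18 RP-HPLC (acetonitrile/water 70/30, 0.1% TFA). Value is % unmodified parent at 24 h.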

Series [3] has as its system Jurkat. The series can be described thus: Antiproliferative activity against human Jurkat T cells assessed as DNA content after 72 hrs by Hoechst 33258 dye-based fluorescence assay. Type of series: functional, cell-based.
In series [4] the test system is Jurkat. The series can be described thus: Antiproliferative activity against human Jurkat T cells assessed as DNA content after 72 hrs in presence of exogenous uridine by Hoechst 33258 dye-based fluorescence assay. The class given is functional, cell-based.
For series [5], the system named is PBMC. The series can be described thus: Immunosuppressive activity against human PBMC assessed as inhibition of PHA-stimulated cell proliferation preincubated for 2 hrs followed by PHA stimulation for 72 hrs by Hoechst 33258 dye-based fluorescence assay. The class given is functional.
Series [6] has as its system PBMC. The series can be described thus: Immunosuppressive activity against human PBMC assessed as inhibition of PHA-stimulated cell proliferation preincubated for 2 hrs followed by PHA stimulation for 72 hrs in presence of exogenous uridine by Hoechst 33258 dye-based fluorescence assay. The class given is functional.
The subject of a further series is U-937. The series can be described thus: Induction of myeloid differentiation in human U937 cells assessed as increase in CD11b expression level at 0.1 to 1 uM up to 4 days by propidium iodide staining-based flow cytometry. The class given is functional. The procedure, abridged: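 Cells plated at 1 × 10^4 with inhibitor 0.1–10 μM. Differentiation was followed daily by flow cytometry, to day 4 for U937 and day 5 for THP1. Markers were PE-CD11b for U937 and FITC-CD14 for THP1, stained 45 min at 4 °C in PBS/2% BSA/1 mM EDTA. Propidium iodide excluded dead cells. Uridine-rescue (100 μM) samples were read at day 3.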
In general terms: Flow cytometry measures light scatter and fluorescence of single cells or particles in a stream.

A further series relates to THP-1. The series can be described thus: Induction of myeloid differentiation in human THP1 cells assessed as increase in CD14 expression level at 0.1 to 1 uM up to 4 days by propidium iodide staining-based flow cytometry.
Series [7] relates to Jurkat. The series is described as follows: Cytotoxicity against human Jurkat T cells assessed as compound concentration required to induce =>30% cell death after 72 hrs by CellTox green assay. Type of series: cell-based. A digest of the protocol: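 Jurkat T cells (complete X-VIVO 15, 10% FBS, 37 °C, 5% CO2; passages 5–10, mycoplasma-tested), 5 × 10^3/well. Cells exposed to 0.001–100 μM compound or DMSO vehicle for 72 h. Cell death read by CellTox Green. Value is the concentration giving significant (≥30%) cytotoxicity, mean ± SE of three independent experiments.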

Results on 4 molecules are retold here after ChEMBL document CHEMBL4130632, “Targeting Myeloid Differentiation Using Potent 2-Hydroxypyrazolo[1,5- a]pyridine Scaffold-Based Human Dihydroorotate Dehydrogenase Inhibitors” (J Med Chem, 2018).

Chain of Dihydroorotate dehydrogenase (quinone), mitochondrial (Q02127 whole entry, the tested form may be a part): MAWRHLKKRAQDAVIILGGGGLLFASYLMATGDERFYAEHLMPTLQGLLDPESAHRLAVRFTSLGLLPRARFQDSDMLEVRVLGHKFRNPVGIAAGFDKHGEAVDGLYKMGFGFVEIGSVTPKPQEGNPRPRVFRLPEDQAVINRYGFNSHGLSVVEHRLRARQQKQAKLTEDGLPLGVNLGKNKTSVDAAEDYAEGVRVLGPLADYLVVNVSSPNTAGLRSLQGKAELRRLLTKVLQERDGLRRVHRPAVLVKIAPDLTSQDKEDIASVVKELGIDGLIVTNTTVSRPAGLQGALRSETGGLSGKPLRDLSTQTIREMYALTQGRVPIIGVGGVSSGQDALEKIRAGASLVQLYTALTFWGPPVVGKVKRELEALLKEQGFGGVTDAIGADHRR

Turning to `Cn1nc(O)c(C(=O)Nc2c(F)c(F)c(-c3ccccc3)c(F)c2F)n1`, the IC50 in series [1] was determined as 45 nM.
The same measure, in the same setting: with `Cn1c(=O)c(C(=O)Nc2c(F)c(F)c(-c3ccccc3)c(F)c2F)c2ccccn21` the figure was > 5000 nM.
As to `Cc1c(-c2ccc(-c3ccccc3F)cc2)nc2ccc(F)cc2c1C(=O)O` [BREQUINAR], the remaining at 24 h in series [2] came to 98%. Also, the IC50 with Jurkat [3] was determined as 910 nM; in the series with Jurkat [4], 94.2 µM; in the series on PBMC [5], 3.74 µM; in the series on PBMC [6], 59.6 µM. The “%max” value in the series with U-937 and in the series on THP-1 was 40% each time.
As to `C/C(O)=C(\C#N)C(=O)Nc1ccc(C(F)(F)F)cc1` [TERIFLUNOMIDE], in the series on Jurkat [7], the Activity worked out at 53 µM.

A word on the IC50: it is the point on the concentration scale where inhibition reaches its midpoint.
